Bioassay records from PubChem BioAssay.
Most compounds without a hit are left out; they make up all but 1.4% or so of the library.
Apaf1 inhib – inhibitors of human Apaf-1 apoptosome | O14727 | reconstituted apoptosome caspase-3 activity, DEVD-Rh110 fluorescence | inhibition, % at 20 µM | 330,000 compounds, 0.71% hits | AID 489030; active = inhibition of at least 40% at 20 µM;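 also: plate controls were DMSO wells for no effect and DEVD-CHO caspase inhibitor wells for full effect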
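Assay system – apoptosome proteins · Medium – Hepes buffer, pH 7.5 · Also added – cytochrome c with DEVD-Rh110 · Timing – 30 min compound preincubation, 50 min activation, room temperature · Detection – Rh110 fluorescence, excitation 480 nm, emission 540 nm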
Redox H2O2 prof – compounds producing H2O2 with reducing agent – biochemical, NIH compound library profiling, artefact control for MLSCN library redox annotation, primary screen; DTT-dependent redox cycling H2O2, phenol red/HRP absorbance; 100% = 100 µM peroxide control, 0% = buffer; activation, % at 10 µM; 200,000 compounds, 0.03% hits;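 active = activation of at least 50% relative to the plate's high and low controls in the primary single-dose screen; inactive = activation below 50%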;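 also: compound incubated with DTT at 0.8 mM final as the reducing agent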
SUMO HTRF inh – blocks human SUMOylation mediated by UBC9; 290,000 compounds, 0.36% hits; P63279; HTRF SUMOylation assay, SAE1/SAE2 + UBC9, in vitro; inhibition, % at 35 µM; in the data active = inhibition above about 50%, passing the limit was not always enough; inconclusive = no clear call, values can overlap the other calls
HKDC1 inh – HKDC1 (human) hexokinase inhibition. 340,000 compounds, 0.16% hits. inhibition, % at 20 µM. recombinant HKDC1, G6PDH/diaphorase resazurin coupled fluorescence. AID 493160;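 active = inhibition above about 35% when tested at 20 µM, limit read from the data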;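 also: plate controls were DMSO wells with enzyme for no effect and DMSO wells lacking enzyme for full effect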
Target sequence (Q2TB90 whole entry, looked up): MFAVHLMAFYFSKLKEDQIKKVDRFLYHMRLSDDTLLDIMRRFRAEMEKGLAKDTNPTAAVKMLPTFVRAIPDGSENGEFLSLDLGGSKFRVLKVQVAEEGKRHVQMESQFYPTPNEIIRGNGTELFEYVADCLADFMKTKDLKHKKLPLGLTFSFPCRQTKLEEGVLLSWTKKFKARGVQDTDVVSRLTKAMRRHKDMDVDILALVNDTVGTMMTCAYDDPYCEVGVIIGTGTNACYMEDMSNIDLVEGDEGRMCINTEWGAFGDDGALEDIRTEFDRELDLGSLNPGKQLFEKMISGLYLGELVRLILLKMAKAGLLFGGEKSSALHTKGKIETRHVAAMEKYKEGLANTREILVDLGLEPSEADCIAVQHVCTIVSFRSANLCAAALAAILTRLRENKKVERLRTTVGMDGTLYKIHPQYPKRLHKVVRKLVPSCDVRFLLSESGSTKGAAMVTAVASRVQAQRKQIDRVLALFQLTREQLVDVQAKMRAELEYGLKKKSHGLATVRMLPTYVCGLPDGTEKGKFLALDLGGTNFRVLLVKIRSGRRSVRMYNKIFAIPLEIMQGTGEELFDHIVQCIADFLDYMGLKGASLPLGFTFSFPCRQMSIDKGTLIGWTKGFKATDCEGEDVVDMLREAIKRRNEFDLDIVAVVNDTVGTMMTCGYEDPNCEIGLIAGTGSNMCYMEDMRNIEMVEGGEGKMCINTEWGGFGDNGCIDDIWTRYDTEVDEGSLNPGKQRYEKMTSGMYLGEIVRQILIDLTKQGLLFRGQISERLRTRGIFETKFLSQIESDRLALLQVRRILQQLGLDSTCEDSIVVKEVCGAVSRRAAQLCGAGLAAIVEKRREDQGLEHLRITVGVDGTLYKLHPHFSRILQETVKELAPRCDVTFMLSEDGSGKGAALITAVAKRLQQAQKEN
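Material: recombinant HKDC1 hexokinase; Amount: HKDC1 at 5 µg/mL; Medium: Tris pH 8.0 buffer with MgCl2, Tween-20, BSA, BME; Schedule: 90 min reaction incubation at room temperature, dark; Technique: coupled resazurin fluorescence, excitation 525 nm, emission 613 nm.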
GSTO1 counter – counter-screen for RBBP9 inhibitors: inhibitors of human GSTO1. AID 1974. inhibition, % at 5.96 µM. P78417. recombinant GSTO1, activity-based probe fluorescence polarization. 300,000 compounds, 1.1% hits;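 active = inhibition above the campaign mean inhibition plus 3 SD, cut at about 35% in these data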;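 also: 0% = GSTO1-1 with DMSO and 100% = wells lacking GSTO1-1 enzyme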
Apaf-1 inh conf2 – confirmation of Apaf-1 inhibitors. 1,800 compounds, 25% hits. AID 504614. inhibition, % at 20 µM. reconstituted apoptosome, caspase-3 DEVD-Rh110 fluorescence. shares compounds with Apaf1 inhib;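 active = mean inhibition of at least 40% at 20 µM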;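 also: plate controls were DMSO wells for no effect and DEVD-CHO caspase inhibitor control wells for full effect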
Rh110 quench – interferes with Rh110 fluorescence, flagging false Apaf-1 inhibitors. 1,800 tested, under 10 active. shares compounds with Apaf1 inhib. activation (fluorescence interference), % at 20 µM. AID 504615. Rh110 fluorescence interference, quenched caspase reaction;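 active = signal rise of 40% or more at 20 µM, treated as a fluorescence artifact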
Apaf1 inh interf – counter-screen for Apaf-1 inhibitors: fluorescence interference, dose response | 460 tested, under 10 active | AID 588538 | shares compounds with Apaf1 inhib | fluorescence interference counterscreen, Apaf-1 assay format | IC50, µM; call rule not given here
Starred values were filed as active, the others as inactive; ? = inconclusive; . = no result given.

SMILES | Apaf1 inhib | Redox H2O2 prof | SUMO HTRF inh | HKDC1 inh | GSTO1 counter | Apaf-1 inh conf2 | Rh110 quench | others
CC(C)Cc1nnc(NC(=O)CCC(=O)N2CCN(c3ccc(F)cc3)CC2)s1 | 1 | . | -4 | -5 | 1 | . | .
O=C(NCC(c1ccco1)N1CCCC1)c1cccc(S(=O)(=O)Nc2ccc(Br)cc2)c1 (configuration not stated) | 59* | . | 2 | -9 | 5 | 42* | 10 | Apaf1 inh interf=>100
Cc1ccc(S(=O)(=O)N2CCN(C(=O)COC(=O)c3cc([N+](=O)[O-])ccc3NCCO)CC2)c(C)c1 | 13 | . | . | 0 | . | . | .
O=C(Nc1ccc(-c2nc3ccc(NC(=O)c4cccs4)cc3[nH]2)cc1)c1cccs1 | 69* | 2 | 56* | 12 | 4 | 90* | 7 | Apaf1 inh interf=>100
Cc1[nH]n(-c2ccccc2)c(=O)c1/C=N/N(C)c1ccccc1 | 80* | 0 | 75 | 0 | -1 | 15 | -2
COc1cccc(-c2cn3nc4c(nc3n2)CCCC4)c1 | 53* | 2 | 36 | 0 | 20 | 39 | 3
O=C(C1CCCN1S(=O)(=O)c1ccc(Cl)cc1)N1CCCCC1 (configuration not stated) | -8 | . | 10 | -2 | -1 | . | .
CCCCCCc1cc2cc(-c3nnc(-c4ccccc4OC)o3)c(=O)oc2cc1O | 62* | 4 | -194 | 5 | -13 | 64* | 2 | Apaf1 inh interf=>100
CCOc1ccc(CN(C)C(=O)CCNC(=O)c2ccco2)cc1 | 0 | . | . | 2 | . | . | .
COc1cccc(OC)c1CNC(=O)C1CCC(=O)N(CC2CCCCC2)C1 (configuration not stated) | 6 | . | 15 | -5 | 2 | . | .
Cc1ccc2nc(/C(C#N)=C\c3ccc(N4CCOCC4)o3)[nH]c2c1 | 44* | 1 | 23 | 11 | -27 | 18 | -28
O=C(c1cscn1)N1CCCC(N2CCN(c3ccc(F)cc3)CC2)C1 (configuration not stated) | 4 | . | 10 | -9 | 7 | . | .
N=C1S/C(=C\c2ccccc2F)C(=O)N1c1ccc(F)cc1 | -11 | 0 | -6 | -8 | 0 | . | .
COc1ccc(C(CCN2CCCC(C)C2)c2c(OC)cc(OC)c3c(-c4ccccc4)cc(=O)oc23)cc1 (configuration not stated) | 54* | . | 13 | 2 | 8 | 26 | 1
CCCCC1=CC2=C(c3ccco3)C(=O)C(C)(OC(=O)c3ccc(OC)cc3)C(=O)C2=CN1CCCOC(C)C (configuration not stated) | 2 | . | 4 | 12 | 6 | . | .
COc1ccccc1CNC(=O)COc1cccc(-n2cnnn2)c1 | 4 | . | . | -4 | -4 | . | .
CCc1nnc(NC(=O)CCC(=O)N2CCN(Cc3ccc(F)cc3)CC2)s1 | 10 | . | 15 | -8 | 6 | . | .
COc1cc(NS(=O)(=O)c2ccc(NC(=O)c3cccnc3)cc2)ncn1 | 6 | . | 16 | 2 | 2 | . | .
COCCCNC(=O)c1ccc2c3c(onc13)-c1ccccc1C2=O | 80* | . | 8 | 23 | 44* | 74* | 9 | Apaf1 inh interf=>100
CC1CN(S(=O)(=O)c2cccc(C(=O)N(CCc3ccccc3)Cc3ccccc3)c2)CC(C)O1 (configuration not stated) | 45* | . | . | 1 | -5 | 20 | 9
O=C(O)CCCC(=O)NCc1c(Cl)cccc1Sc1ccc(Cl)cc1 | -3 | . | -1 | -1 | 11 | . | .
CCOC(=O)c1c(S(=O)(=O)N2CCCCC2C)c(C)n(C)c1C (configuration not stated) | -13 | . | 14 | -6 | 11 | . | .
COC(=O)c1cccc(NS(=O)(=O)c2cccs2)c1C | . | 1 | 8 | -9 | 0 | . | .
Cc1nc(Cl)c(C(=O)NCc2ccccc2)c(C)c1Cl | -6 | 1 | -5 | -4 | 6 | . | .
CCCn1c(=O)c(C(=O)NNS(=O)(=O)c2ccc(NC(=O)OC)cc2)c(O)c2ccccc21 | 21 | . | -4 | 2 | 3 | . | .
SMILES | Apaf1 inhib | Redox H2O2 prof | SUMO HTRF inh | HKDC1 inh | GSTO1 counter | Apaf-1 inh conf2 | Rh110 quench | others
CCCCCC[N+](C)(C)CCSSCC[N+](C)(C)CCCCCC | -37 | . | 15 | -4 | 20 | . | .
c1ccc(CNc2nc(NCc3ccccc3)c3ccccc3n2)cc1 | 66* | . | -10 | 11 | -16 | 6 | 0
C#CCOCCOCCOCCNc1nc(N2CCN(C(=O)[C@H](CCCCN)n3cc(CCCC)nn3)CC2)nc(N2CCN(C(=O)[C@H](CCCCN)n3cc(CCCC)nn3)CC2)n1 | 50* | 0 | -8 | 3 | 7 | 11 | -3
Cc1ccc(/C=C2\C(=O)ON=C2c2ccccc2)o1 | 6 | -1 | 4 | -5 | 1 | . | .
Cc1nc2sccn2c(=O)c1CCN1CCC(=C(c2ccc(F)cc2)c2ccc(F)cc2)CC1 | 42* | 0 | -4 | 1 | -3 | 19 | 9
CCCCCC(=O)NNC(=O)c1c(O)c2ccccc2n(CC)c1=O | 10 | 0 | -4 | -6 | 8 | . | .
COCCN(Cc1ccccc1)C(=O)c1cccc(S(=O)(=O)N2CCN(c3ccccc3)CC2)c1 | 43* | . | . | -1 | -8 | 42* | 6 | Apaf1 inh interf=>100
COCCCOc1cc(NCc2ccccc2)c2ncn(C(C)C)c2c1 | 41* | . | . | 4 | . | 27 | 7
Cc1ccccc1NC(=O)c1ccc([N+](=O)[O-])o1 | 1 | -1 | 18 | 1 | 11 | . | .
CC1CCCC(NC(=O)COC(=O)c2ccc([N+](=O)[O-])s2)C1C (configuration not stated) | 41* | . | . | 0 | . | 31 | 5
CCc1cc2c3c([nH]c2cc1S(=O)(=O)NCCCOC)CC(C)(C)CC3=O | -2 | . | 8 | -4 | -4 | . | .
c1ccc(COc2cccc(CNCc3cccnc3)c2)cc1 | 12 | 0 | 16 | -11 | -1 | . | .
CN(C)CCNC(=O)C(=O)NCC1OCCN1S(=O)(=O)c1cc(F)ccc1F (configuration not stated) | 47* | . | 11 | -12 | 1 | 21 | 5
CCN(C(=O)c1c(C)cc(=O)oc1C)c1ccc2c(c1)OCO2 | 6 | -4 | 25 | -2 | 5 | . | .
CN1/C(=C\C(=O)COC(=O)c2nccnc2N)C(C)(C)c2ccccc21 | 8 | . | . | 0 | 9 | . | .
NC(=S)NN=C(c1ccc(Br)cc1)C1CC1 | . | . | . | -3 | . | . | .
CCOC(=O)CNC(=O)COc1coc(CN2CCN(Cc3ccccc3)CC2)cc1=O | -2 | . | -1 | 5 | -1 | . | .
S=c1[nH]c2cc(Cl)c3cccnc3c2o1 | 46* | . | 28 | 16 | 16 | 26 | 1
CCOC(=O)Cc1csc(NC(=O)CSc2nccn2C)n1 | 2 | . | 9 | -5 | 4 | . | .
O=C(O)c1cccc(N2C(=O)c3cccc(Oc4ccc(Cl)cc4)c3C2=O)c1 | 5 | 0 | 12 | -1 | 1 | . | .
